ChEMBL document CHEMBL1135728, “Bis(1H-2-indolyl)methanones as a novel class of inhibitors of the platelet-derived growth factor receptor kinase” (J Med Chem, 2002)

Key:
[1] = target: Platelet-derived growth factor receptor (Homo sapiens, UniProt P09619+P16234); experiment: Antitumor activity measured by the inhibition of platelet-derived growth factor receptor autophosphorylation in intact Swiss 3T3 cells; type: cell-based
In short: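 Quiescent Swiss 3T3 fibroblasts moved to serum-free DMEM and exposed to compound in DMSO (final 1%) for 2 h. They were then stimulated with 100 ng/mL human recombinant PDGF-BB for 10 min at room temperature and lysed. Autophosphorylation was read by immunoblotting. Four to eight concentrations were tested across 2 orders of magnitude, and IC50 came from curve fitting over three independent experiments.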

[2] = target: T1, Protein kinase C epsilon type (Homo sapiens, UniProt Q02156); experiment: Inhibition of His-tagged Protein kinase C epsilon over-expressed in COS7 cells; type: cell-based, COS-7
T1 sequence (Q02156 whole entry): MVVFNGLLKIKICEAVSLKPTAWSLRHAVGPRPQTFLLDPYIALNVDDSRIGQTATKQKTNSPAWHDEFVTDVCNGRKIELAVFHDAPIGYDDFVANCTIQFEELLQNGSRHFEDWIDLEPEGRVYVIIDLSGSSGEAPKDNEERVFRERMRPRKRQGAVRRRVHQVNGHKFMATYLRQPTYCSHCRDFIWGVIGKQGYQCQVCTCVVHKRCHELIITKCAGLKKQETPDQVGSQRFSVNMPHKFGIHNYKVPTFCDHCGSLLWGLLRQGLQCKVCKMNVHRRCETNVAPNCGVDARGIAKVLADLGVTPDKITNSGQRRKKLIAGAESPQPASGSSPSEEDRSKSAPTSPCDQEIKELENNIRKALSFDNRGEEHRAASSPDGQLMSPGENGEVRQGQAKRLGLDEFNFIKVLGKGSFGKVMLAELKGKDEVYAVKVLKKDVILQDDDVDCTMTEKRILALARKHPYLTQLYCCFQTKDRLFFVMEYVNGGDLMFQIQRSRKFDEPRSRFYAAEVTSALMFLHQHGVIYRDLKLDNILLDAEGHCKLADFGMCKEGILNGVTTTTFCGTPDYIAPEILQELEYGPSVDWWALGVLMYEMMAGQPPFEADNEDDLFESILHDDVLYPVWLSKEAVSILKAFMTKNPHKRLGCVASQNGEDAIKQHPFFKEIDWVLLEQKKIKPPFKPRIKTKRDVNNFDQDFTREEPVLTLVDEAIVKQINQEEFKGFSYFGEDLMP
In short: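 RGS-His6-tagged PKC was transiently expressed in COS-7 cells, purified on Ni-NTA agarose and eluted with 500 mM imidazole. Reactions ran 10 min at 30 °C; phosphocellulose binding and scintillation counting gave the read-out.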

[3] = target: Epidermal growth factor receptor (Homo sapiens, UniProt P00533); experiment: Inhibition of Epidermal growth factor receptor autophosphorylation in A431 cells; type: cell-based, A-431
In short: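 A431 cells, starved overnight in serum-free medium, were exposed to compound for 2 h and then stimulated with 100 ng/mL EGF for 10 min. Cells were extracted in lysis buffer (Hepes pH 7.5, 1% Triton), and EGFR tyrosine autophosphorylation was read by immunoblotting.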

[4] = target: Proto-oncogene tyrosine-protein kinase Src (Homo sapiens, UniProt P12931); experiment: Inhibition of Src protein tyrosine kinase
In short: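 Src-dependent tyrosine phosphorylation was measured in intact src-transformed NIH3T3 fibroblasts, with immunoblot read-out.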

[5] = target: T2, Platelet-derived growth factor receptor beta (Homo sapiens, UniProt P09619); experiment: Inhibition of Platelet-derived growth factor receptor beta kinase activity in Sf9-expressed GST-fusion protein
In short: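 A constitutively active GST fusion of the PDGFβ-receptor cytoplasmic domain was expressed in Sf9 cells. The isolated fusion protein was tested in an in vitro autophosphorylation assay at 10 µM ATP.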

[6] = target: T2, Platelet-derived growth factor receptor beta; experiment: Inhibition of purified Platelet-derived growth factor receptor beta kinase activity
In short: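 PDGFβ-receptor kinase was purified from membranes of a receptor-overexpressing cell line. Inhibition was tested in an in vitro autophosphorylation assay at 10 µM ATP.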

[7] = target: Platelet-derived growth factor receptor alpha (Homo sapiens, UniProt P16234); experiment: Inhibition of Platelet-derived growth factor receptor alpha autophosphorylation in PAE cells; type: cell-based, Sus scrofa
In short: (§1)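 Porcine aortic endothelial cells expressing human PDGF α- or β-receptor were used. Receptor autophosphorylation in the intact cells was read by immunoblotting.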

[8] = Inhibition of Protein kinase C isoforms epsilon and iota in vitro phosphorylation
In short: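 RGS-His6-tagged PKC isoforms were expressed transiently in COS-7 cells and purified from lysate on Ni-NTA, with imidazole elution. Reactions ran 10 min at 30 °C, and phosphocellulose-bound radioactivity was counted.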

[9] = target: Fibroblast growth factor receptor 1 (Homo sapiens, UniProt P11362); experiment: Inhibition of Fibroblast growth factor receptor 1 autophosphorylation in PAE cells; type: cell-based, Sus scrofa
[10] = target: T2, Platelet-derived growth factor receptor beta; experiment: Inhibition of Platelet-derived growth factor receptor beta autophosphorylation in PAE cells; type: cell-based, Sus scrofa; in short: as §1
[11] = target: T3, Beta-adrenergic receptor kinase 1 (Homo sapiens, UniProt P25098); experiment: Inhibition of G-protein coupled receptor kinase 2 (GRK2) in vitro phosphorylation
T3 sequence (P25098 whole entry): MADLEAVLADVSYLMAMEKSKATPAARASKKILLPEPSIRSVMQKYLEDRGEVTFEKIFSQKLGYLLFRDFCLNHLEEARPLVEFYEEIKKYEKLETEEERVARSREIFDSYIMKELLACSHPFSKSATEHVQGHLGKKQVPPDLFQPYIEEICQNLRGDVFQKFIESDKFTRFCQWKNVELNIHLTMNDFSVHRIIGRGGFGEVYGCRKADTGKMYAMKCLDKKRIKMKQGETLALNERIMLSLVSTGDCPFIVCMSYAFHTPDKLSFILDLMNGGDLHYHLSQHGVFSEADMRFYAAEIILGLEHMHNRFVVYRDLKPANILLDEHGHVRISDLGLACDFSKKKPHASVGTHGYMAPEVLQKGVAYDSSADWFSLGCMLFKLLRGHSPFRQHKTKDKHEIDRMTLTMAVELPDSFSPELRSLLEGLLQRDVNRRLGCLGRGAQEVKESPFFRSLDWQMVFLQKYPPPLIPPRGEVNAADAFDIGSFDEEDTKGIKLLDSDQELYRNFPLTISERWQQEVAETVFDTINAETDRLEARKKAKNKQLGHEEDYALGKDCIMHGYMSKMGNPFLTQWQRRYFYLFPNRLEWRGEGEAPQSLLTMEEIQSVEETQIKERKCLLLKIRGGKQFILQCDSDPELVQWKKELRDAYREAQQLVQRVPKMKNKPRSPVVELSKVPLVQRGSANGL
In short: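 GRK2 was assayed in vitro using lysates of GRK2-overexpressing 293 cells as the kinase source. Rhodopsin purified from bovine rod outer segments served as substrate.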

Proto-oncogene tyrosine-protein kinase Src, sequence (P12931 2-536 limits assumed): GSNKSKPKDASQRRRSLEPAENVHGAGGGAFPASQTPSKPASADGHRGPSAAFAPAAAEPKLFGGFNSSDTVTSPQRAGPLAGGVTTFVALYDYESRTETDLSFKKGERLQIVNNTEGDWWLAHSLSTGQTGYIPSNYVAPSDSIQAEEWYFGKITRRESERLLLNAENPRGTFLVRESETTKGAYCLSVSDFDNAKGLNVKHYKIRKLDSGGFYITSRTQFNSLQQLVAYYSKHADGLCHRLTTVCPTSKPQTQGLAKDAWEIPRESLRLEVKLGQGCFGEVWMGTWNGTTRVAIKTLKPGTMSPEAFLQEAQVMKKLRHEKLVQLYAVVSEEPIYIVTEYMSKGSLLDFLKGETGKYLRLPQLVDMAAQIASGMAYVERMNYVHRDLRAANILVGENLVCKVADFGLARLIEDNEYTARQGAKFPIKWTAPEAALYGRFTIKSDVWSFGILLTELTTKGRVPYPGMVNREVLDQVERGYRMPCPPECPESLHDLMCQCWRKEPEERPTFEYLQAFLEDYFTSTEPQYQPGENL
T2 sequence (P09619 whole entry, the tested form may be a part): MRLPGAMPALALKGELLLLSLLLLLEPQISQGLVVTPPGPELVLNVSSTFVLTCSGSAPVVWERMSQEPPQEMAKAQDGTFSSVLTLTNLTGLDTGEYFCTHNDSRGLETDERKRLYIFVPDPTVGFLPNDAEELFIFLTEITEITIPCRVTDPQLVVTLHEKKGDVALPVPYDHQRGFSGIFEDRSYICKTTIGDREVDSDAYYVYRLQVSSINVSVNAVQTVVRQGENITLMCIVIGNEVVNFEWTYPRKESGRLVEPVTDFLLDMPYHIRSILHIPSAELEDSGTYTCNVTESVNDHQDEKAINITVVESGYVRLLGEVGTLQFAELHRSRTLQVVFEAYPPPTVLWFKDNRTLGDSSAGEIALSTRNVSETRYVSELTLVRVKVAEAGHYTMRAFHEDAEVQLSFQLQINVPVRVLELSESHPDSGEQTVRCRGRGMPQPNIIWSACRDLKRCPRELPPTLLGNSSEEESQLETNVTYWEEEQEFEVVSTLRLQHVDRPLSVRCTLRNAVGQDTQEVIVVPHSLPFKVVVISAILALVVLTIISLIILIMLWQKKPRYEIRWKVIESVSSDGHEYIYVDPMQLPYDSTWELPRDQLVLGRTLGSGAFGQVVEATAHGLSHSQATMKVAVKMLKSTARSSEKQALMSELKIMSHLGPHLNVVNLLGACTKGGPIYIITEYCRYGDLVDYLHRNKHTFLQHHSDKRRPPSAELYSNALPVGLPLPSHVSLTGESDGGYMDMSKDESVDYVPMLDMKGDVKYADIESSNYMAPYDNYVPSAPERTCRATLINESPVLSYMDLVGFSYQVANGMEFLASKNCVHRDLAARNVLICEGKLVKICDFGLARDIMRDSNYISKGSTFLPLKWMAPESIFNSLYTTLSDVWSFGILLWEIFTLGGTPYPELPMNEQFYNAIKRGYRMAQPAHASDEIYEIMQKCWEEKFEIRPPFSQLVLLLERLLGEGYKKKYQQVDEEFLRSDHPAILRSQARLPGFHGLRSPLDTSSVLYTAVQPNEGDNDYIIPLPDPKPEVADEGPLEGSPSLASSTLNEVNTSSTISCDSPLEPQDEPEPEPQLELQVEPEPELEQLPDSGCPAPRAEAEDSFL
Epidermal growth factor receptor, sequence (P00533 whole entry): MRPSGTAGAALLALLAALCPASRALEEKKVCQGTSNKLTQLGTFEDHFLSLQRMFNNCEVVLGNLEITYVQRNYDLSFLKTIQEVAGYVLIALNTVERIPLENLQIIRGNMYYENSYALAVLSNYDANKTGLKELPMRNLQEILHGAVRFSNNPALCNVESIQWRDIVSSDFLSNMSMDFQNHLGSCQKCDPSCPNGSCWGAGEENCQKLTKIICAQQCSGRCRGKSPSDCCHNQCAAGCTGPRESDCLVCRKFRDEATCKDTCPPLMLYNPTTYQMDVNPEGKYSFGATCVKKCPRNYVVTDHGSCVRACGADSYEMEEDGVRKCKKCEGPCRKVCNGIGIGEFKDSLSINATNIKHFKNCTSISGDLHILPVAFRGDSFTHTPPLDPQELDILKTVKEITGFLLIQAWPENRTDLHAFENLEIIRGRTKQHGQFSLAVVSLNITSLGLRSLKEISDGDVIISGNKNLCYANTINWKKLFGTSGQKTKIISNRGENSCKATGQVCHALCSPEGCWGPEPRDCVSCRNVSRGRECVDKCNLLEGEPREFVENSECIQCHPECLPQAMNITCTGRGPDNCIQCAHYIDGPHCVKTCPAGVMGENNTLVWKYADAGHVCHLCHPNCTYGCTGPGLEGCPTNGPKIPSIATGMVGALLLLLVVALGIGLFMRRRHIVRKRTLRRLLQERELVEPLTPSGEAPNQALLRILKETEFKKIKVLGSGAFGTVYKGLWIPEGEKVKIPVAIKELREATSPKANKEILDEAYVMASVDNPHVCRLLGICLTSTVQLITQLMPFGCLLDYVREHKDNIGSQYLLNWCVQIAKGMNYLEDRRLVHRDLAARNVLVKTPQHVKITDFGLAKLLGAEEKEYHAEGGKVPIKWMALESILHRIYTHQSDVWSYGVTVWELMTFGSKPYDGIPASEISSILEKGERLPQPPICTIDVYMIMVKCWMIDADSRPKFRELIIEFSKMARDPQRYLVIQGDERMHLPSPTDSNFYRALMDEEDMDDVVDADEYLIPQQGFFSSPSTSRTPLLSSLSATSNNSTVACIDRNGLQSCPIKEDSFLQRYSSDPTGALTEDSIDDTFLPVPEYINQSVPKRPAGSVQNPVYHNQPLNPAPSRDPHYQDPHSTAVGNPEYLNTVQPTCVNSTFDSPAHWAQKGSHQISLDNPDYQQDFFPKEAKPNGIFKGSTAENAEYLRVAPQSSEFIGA
Fibroblast growth factor receptor 1, sequence (P11362 whole entry): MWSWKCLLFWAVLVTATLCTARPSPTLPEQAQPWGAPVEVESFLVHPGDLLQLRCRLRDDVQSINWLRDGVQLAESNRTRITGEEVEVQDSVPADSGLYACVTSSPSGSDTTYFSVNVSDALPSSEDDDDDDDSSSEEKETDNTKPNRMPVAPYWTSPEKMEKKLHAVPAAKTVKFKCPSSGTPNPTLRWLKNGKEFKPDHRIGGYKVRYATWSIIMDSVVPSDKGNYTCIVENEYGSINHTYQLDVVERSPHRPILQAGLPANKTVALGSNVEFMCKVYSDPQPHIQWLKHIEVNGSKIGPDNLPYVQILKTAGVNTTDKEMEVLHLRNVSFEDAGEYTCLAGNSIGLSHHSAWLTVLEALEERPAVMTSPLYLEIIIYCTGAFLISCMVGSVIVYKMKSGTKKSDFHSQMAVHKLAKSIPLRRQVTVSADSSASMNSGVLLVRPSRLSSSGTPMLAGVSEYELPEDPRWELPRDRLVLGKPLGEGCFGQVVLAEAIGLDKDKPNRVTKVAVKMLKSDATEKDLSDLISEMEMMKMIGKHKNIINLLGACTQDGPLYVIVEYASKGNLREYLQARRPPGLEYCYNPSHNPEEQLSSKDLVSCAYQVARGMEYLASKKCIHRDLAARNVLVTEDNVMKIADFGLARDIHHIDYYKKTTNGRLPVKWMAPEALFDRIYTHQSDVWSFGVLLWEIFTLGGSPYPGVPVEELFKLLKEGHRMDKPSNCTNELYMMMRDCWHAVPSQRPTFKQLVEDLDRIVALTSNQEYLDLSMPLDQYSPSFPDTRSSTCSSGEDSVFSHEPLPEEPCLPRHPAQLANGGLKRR
Platelet-derived growth factor receptor alpha, sequence (P16234 whole entry): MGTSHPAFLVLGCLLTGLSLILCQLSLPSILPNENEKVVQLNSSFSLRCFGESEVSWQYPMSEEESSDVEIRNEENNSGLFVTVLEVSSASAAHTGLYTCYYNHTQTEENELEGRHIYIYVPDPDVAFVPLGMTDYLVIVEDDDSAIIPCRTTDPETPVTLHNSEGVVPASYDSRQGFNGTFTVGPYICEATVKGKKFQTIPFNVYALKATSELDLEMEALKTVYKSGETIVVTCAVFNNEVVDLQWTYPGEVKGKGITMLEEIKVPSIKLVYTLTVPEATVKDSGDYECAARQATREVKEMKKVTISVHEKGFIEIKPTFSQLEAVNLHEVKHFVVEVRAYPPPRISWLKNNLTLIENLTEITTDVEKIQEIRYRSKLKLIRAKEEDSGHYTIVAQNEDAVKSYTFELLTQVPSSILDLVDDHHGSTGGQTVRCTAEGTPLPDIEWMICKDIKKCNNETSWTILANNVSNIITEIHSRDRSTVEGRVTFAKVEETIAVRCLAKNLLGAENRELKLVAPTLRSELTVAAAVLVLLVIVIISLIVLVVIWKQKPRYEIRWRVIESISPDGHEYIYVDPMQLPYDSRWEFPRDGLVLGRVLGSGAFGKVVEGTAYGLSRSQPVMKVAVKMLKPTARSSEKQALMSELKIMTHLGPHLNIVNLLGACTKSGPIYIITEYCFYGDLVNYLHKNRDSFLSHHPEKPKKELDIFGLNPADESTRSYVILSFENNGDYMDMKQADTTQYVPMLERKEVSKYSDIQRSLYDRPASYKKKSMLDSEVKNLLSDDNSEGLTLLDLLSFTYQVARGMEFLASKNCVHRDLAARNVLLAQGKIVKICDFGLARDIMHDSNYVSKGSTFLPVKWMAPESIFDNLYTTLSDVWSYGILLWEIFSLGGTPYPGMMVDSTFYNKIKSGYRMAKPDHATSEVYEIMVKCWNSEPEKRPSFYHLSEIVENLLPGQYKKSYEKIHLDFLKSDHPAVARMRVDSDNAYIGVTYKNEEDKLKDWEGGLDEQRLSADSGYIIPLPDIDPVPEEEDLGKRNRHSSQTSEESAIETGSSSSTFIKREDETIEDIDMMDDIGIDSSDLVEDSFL

Structure (SMILES) | IC50 [1] | further results
O=C(c1cc2ccccc2[nH]1)c1cc2cc(OCc3ccccc3)ccc2[nH]1 | 10000 nM | 
O=C(c1cc2ccccc2[nH]1)c1cc2cc(OC(=O)c3ccccc3Cl)ccc2[nH]1 | 4600 nM | 
CCOc1ccc(C(=O)Oc2ccc3[nH]c(C(=O)c4cc5ccccc5[nH]4)cc3c2)cc1 | 1300 nM | 
O=C(c1cc2ccccc2[nH]1)c1cc2cc(OCCCCCI)ccc2[nH]1 | > 20000 nM | 
CCC(=O)Oc1ccc2[nH]c(C(=O)c3cc4ccccc4[nH]3)cc2c1 | 900 nM | 
COc1ccc2[nH]c(C(=O)c3cc4cc(OC)ccc4[nH]3)cc2c1 | 10000 nM | 
O=C(c1cc2ccccc2[nH]1)c1cc2cc(OCCN3CCCCC3)ccc2[nH]1 | 800 nM | 
COc1cccc2cc(C(=O)c3cc4ccccc4[nH]3)[nH]c12 | > 30000 nM | 
O=C(c1cc2ccccc2[nH]1)c1cc2cc(OC(=O)C(c3ccccc3)c3ccccc3)ccc2[nH]1 | > 30000 nM | 
O=C(Cc1cccs1)Oc1ccc2[nH]c(C(=O)c3cc4ccccc4[nH]3)cc2c1 | 800 nM | 
O=C(Oc1ccc2[nH]c(C(=O)c3cc4ccccc4[nH]3)cc2c1)c1ccc([N+](=O)[O-])cc1 | 900 nM | 
COc1cccc(CC(=O)Oc2ccc3[nH]c(C(=O)c4cc5ccccc5[nH]4)cc3c2)c1 | 1000 nM | 
CC(=O)OC(C(=O)Oc1ccc2[nH]c(C(=O)c3cc4ccccc4[nH]3)cc2c1)c1ccccc1 (stereo not given) | 900 nM | 
O=C(c1cc2ccccc2[nH]1)c1cc2cc(O)ccc2[nH]1 | 200 nM | IC50 [2]: > 30000 nM; IC50 [3]: > 30000 nM; IC50 [4]: > 30000 nM; IC50 [5]: 600 nM; IC50 [6]: 90 nM; IC50 [7]: 1000 nM; IC50 [8]: > 100000 nM; IC50 [9]: > 10000 nM; IC50 [10]: 200 nM
COc1ccc2[nH]c(C(=O)c3cc4ccccc4o3)cc2c1 | 4000 nM | 
O=C(c1cc2ccccc2s1)c1cc2ccccc2s1 | > 30000 nM | 
CC(=O)Oc1ccccc1C(=O)Oc1ccc2[nH]c(C(=O)c3cc4ccccc4[nH]3)cc2c1 | 2200 nM | 
CCOc1ccc2[nH]c(C(=O)c3cc4ccccc4[nH]3)cc2c1 | 2300 nM | 
O=C(Oc1ccc2[nH]c(C(=O)c3cc4ccccc4[nH]3)cc2c1)c1ccc2ccccc2n1 | 400 nM | 
O=C(Oc1ccc2[nH]c(C(=O)c3cc4ccccc4[nH]3)cc2c1)c1cccnc1 | 1000 nM | 
COc1ccc2[nH]c(C(=O)c3cc4ccccc4[nH]3)cc2c1 | 300 nM | 
O=C(c1cc2ccccc2[nH]1)c1cc2cc(OC(=O)c3ccccc3C(=O)c3ccccc3)ccc2[nH]1 | > 30000 nM | 
COc1ccc2cc(C(=O)c3cc4ccccc4[nH]3)[nH]c2c1 | 300 nM | 

Structure (SMILES) | IC50 [1] | further results
O=C(c1cc2ccccc2[nH]1)c1cc2cc(OC(=O)c3ccco3)ccc2[nH]1 | 600 nM | 
O=C(c1cc2ccccc2[nH]1)c1cc2cc(OC(=O)c3ccccc3Oc3ccccc3)ccc2[nH]1 | > 30000 nM | 
O=C(c1cc2ccccc2[nH]1)c1cc2cc(OCCCCI)ccc2[nH]1 | 5000 nM | 
O=C(Oc1ccc2[nH]c(C(=O)c3cc4ccccc4[nH]3)cc2c1)c1cccc(Oc2ccccc2)c1 | > 30000 nM | 
CN(C)CCOc1ccc2[nH]c(C(=O)c3cc4ccccc4[nH]3)cc2c1 | 800 nM | 
COCC(=O)Oc1ccc2[nH]c(C(=O)c3cc4ccccc4[nH]3)cc2c1 | 200 nM | IC50 [11]: > 100000 nM; IC50 [2]: > 100000 nM; IC50 [3]: > 30000 nM; IC50 [4]: > 30000 nM; IC50 [5]: 4200 nM; IC50 [6]: 20 nM; IC50 [7]: 300 nM; IC50 [8]: 20400 nM; IC50 [9]: > 10000 nM; IC50 [10]: 100 nM
CN(C)CC(=O)Oc1ccc2[nH]c(C(=O)c3cc4ccccc4[nH]3)cc2c1 | 100 nM | IC50 [11]: > 100000 nM; IC50 [2]: 30000 nM; IC50 [3]: > 30000 nM; IC50 [4]: > 30000 nM; IC50 [5]: 1300 nM; IC50 [6]: 100 nM; IC50 [7]: 100 nM; IC50 [8]: 15100 nM; IC50 [9]: > 10000 nM; IC50 [10]: 100 nM
COc1ccc2[nH]c(C(=O)c3cc4ccccc4s3)cc2c1 | 1000 nM | 
COc1cc(C(=O)Oc2ccc3[nH]c(C(=O)c4cc5ccccc5[nH]4)cc3c2)cc(OC)c1OC | 4100 nM | 
O=C(c1cc2ccccc2[nH]1)c1cc2cc(OCC3CCCCC3)ccc2[nH]1 | > 30000 nM | 
COc1ccc(C(=O)Oc2ccc3[nH]c(C(=O)c4cc5ccccc5[nH]4)cc3c2)cc1 | 3200 nM | 
O=C(Oc1ccc2[nH]c(C(=O)c3cc4ccccc4[nH]3)cc2c1)c1ccccc1 | 800 nM | 
CCCC(=O)Oc1ccc2[nH]c(C(=O)c3cc4ccccc4[nH]3)cc2c1 | 1100 nM | 
Cc1ccc2[nH]c(C(=O)c3cc4ccccc4[nH]3)cc2c1 | 7500 nM | 
O=C(CCc1ccccc1)Oc1ccc2[nH]c(C(=O)c3cc4ccccc4[nH]3)cc2c1 | 1200 nM | 
O=C(/C=C/c1ccccc1)Oc1ccc2[nH]c(C(=O)c3cc4ccccc4[nH]3)cc2c1 | 3400 nM | 
CC(Oc1ccc2[nH]c(C(=O)c3cc4ccccc4[nH]3)cc2c1)c1ccccc1 (stereo not given) | > 30000 nM | 
O=C(Oc1ccc2[nH]c(C(=O)c3cc4ccccc4[nH]3)cc2c1)c1ccc(-c2ccccc2)cc1 | 1700 nM | 
O=C(c1cc2ccccc2[nH]1)c1cc2cc(OC(=O)C3CC3)ccc2[nH]1 | 9100 nM | 
CN(C)CCCOc1ccc2[nH]c(C(=O)c3cc4ccccc4[nH]3)cc2c1 | 3200 nM | 
CC(=O)Oc1ccc2[nH]c(C(=O)c3cc4ccccc4[nH]3)cc2c1 | 300 nM | IC50 [11]: > 100000 nM; IC50 [2]: > 100000 nM; IC50 [3]: > 30000 nM; IC50 [4]: > 30000 nM; IC50 [5]: 70 nM; IC50 [6]: 300 nM; IC50 [7]: 100 nM; IC50 [8]: 17000 nM; IC50 [9]: 200 nM; IC50 [10]: 4900 nM
O=C(c1cc2ccccc2[nH]1)c1cc2cc(OCCN3CCOCC3)ccc2[nH]1 | 2500 nM | 
O=C(c1cc2ccccc2[nH]1)c1cc2cc(OC(=O)C3CCC3)ccc2[nH]1 | 9100 nM | 
